From ChEMBL document CHEMBL4825680, “Structure-based discovery of potent and selective small-molecule inhibitors targeting signal transducer and activator of transcription 3 (STAT3)” (Eur J Med Chem, 2021) come the findings set out here.

Calls of active or inactive are those of the source. The calls are words filed in the database; no cut-off is given here.

For one data set, the system named is A549. As to the kind of experiment: Antiproliferative activity against human A549 cells. Format: functional, cell-based.
Data set [1] has as its target T1, Signal transducer and activator of transcription 3 (Homo sapiens, UniProt P40763). The experiment in a line: Binding affinity to STAT3 (unknown origin) […]. Background: Sulforhodamine B stains cellular protein and so reports cell mass.
For data set [2], the target named is T2, Signal transducer and activator of transcription 5A (Homo sapiens) (UniProt P42229).
T2 sequence (whole entry): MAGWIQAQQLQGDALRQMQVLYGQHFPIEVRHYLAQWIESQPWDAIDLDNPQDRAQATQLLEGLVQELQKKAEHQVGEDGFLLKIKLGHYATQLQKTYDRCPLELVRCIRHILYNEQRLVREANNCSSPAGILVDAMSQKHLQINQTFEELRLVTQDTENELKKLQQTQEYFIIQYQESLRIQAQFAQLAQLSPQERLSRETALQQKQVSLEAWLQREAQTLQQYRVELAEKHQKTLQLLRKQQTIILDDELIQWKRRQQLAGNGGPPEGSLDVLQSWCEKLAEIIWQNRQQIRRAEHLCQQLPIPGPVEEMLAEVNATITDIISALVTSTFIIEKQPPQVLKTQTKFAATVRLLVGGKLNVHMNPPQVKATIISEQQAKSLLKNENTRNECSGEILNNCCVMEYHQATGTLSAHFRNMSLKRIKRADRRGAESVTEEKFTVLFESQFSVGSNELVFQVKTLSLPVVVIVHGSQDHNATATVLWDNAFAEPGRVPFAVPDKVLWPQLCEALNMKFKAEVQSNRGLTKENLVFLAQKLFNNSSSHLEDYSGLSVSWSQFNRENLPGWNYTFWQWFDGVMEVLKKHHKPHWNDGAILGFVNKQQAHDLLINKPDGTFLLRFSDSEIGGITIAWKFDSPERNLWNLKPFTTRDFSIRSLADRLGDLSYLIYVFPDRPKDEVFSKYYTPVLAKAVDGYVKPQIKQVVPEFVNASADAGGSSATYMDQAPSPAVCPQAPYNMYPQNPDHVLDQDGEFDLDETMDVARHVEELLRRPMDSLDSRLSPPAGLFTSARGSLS
As to the kind of experiment: Inhibition of STAT5 phosphorylation at Y694 residue in human HCC70 cells at 0.3 to 3 uM after 3 hrs by Western blotting analysis. Conditions: dose 0.3-3 µM. Format: cell-based.

The target in data set [3] is T1, Signal transducer and activator of transcription 3. The experiment in a line: Inhibition of STAT3 in human MDA-MB-468 cells assessed as downregulation of Bcl-xL expression at 0.3 to 3 uM after 24 hrs by western blot analysis. The format is cell-based. Conditions: dose 0.3-3 µM. In short, it runs like this:
(§1)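 TNBC cells given vehicle (0.1% DMSO) or graded compound levels for 24 h, lysed in RIPA with PMSF and phosphatase inhibitors. BCA-quantified lysate (20–50 µg) run on SDS-PAGE, transferred to PVDF, blocked in 5% BSA. Probed overnight at 4 °C for Bcl-xL, Mcl-1 and c-Myc, with β-actin. HRP secondary, ECL detection. Three independent experiments.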
Background: Immunoblotting shows a protein as a band on a membrane.

Data set [4] has the same target. The experiment in a line: Inhibition of STAT3 in human HCC70 cells assessed as downregulation of c-Myc expression at 0.3 to 3 uM after 24 hrs by western blot analysis. Conditions: dose 0.3-3 µM. The format is cell-based. In short, it runs like this:
as §1

The test system of data set [5] is MDA-MB-468. As to the kind of experiment: Antiproliferative activity against human MDA-MB-468 cells assessed as reduction in cell viability after 72 hrs by CCK8 assay. Format: functional, cell-based. Conditions: MDA-MB-468, 72 h. The procedure, abridged:
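Cells seeded at 1000–8000 per well were grown overnight, then exposed to 0.1–100 μM compound or 0.1% DMSO vehicle for 72 h. CCK-8 was added for 0.5–4 h at 37 °C and absorbance read at 480 nm. Viability = (OD compound − blank)/(OD vehicle − blank) × 100, with medium as blank. IC50 fitted from three independent experiments.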
Background: Tetrazolium assays rely on reduction of a dye to a coloured formazan, in cell work by metabolically active cells.

In data set [6] the test system is MDA-MB-468. As to the kind of experiment: Inhibition of colony formation in human MDA-MB-468 cells at 0.3 uM after 10 to 15 days by crystal violet staining based assay. The format is functional, cell-based. Conditions: time 10-15 day. In short, it runs like this:
(§2)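 Cells seeded at 0.5×10^3–1×10^3 per well; compound added the next day. Medium and compound renewed every 2–3 days. After about 10–15 days, colonies fixed with 4% paraformaldehyde, stained with crystal violet, scanned and quantified by image analysis. Triplicate.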

The next data set relates to MDA231-LM2-4175. As to the kind of experiment: Inhibition of colony formation in human MDA231-LM2-4175 cells at 0.3 uM after 10 to 15 days by crystal violet staining based assay. Format: functional, cell-based. Conditions: time 10-15 day. In short, it runs like this: as §2
Data set [7] is described as follows: Induction of apoptosis in human MDA231-LM2-4175 cells assessed as late apoptotic cells at 1 uM after 48 hrs by Annexin-V-FITC/propidium iodide staining based flow cytometric analysis (reference value: 2.60%). Format: functional.
A short description of data set [8]: Induction of apoptosis in human MDA231-LM2-4175 cells assessed as viable cells at 3 uM after 48 hrs by Annexin-V-FITC/propidium iodide staining based flow cytometric analysis (reference value: 94.4%). Conditions: read-out: Activity. The format is functional.
For data set [9], the system named is MDA-MB-468. The experiment in a line: Induction of apoptosis in human MDA-MB-468 cells assessed as early apoptotic cells at 3 uM after 48 hrs by Annexin-V-FITC/propidium iodide staining based flow cytometric analysis (reference value: 2.66%). Format: functional.
The test system of the next data set is MDA-MB-231. The experiment in a line: Induction of apoptosis in human MDA-MB-231 cells assessed as increase in caspase-7 cleavage at 3 uM after 48 hrs by Western blot analysis. The format is functional, cell-based. The procedure, abridged: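 Cells were treated with vehicle (0.1% DMSO) or compound, then analysed by western blot of RIPA lysates (20–50 μg protein, SDS-PAGE, PVDF) for PARP and cleaved caspase-7, with β-actin as loading control. Three independent experiments.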

The next data set relates to HCC70. As to the kind of experiment: Inhibition of cell invasion in human HCC70 cells incubated for 12 hrs by crystal violet staining based transwell assay. Format: functional. Conditions: dose 1-3 µM. The procedure, abridged:
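Cells seeded at 1.5×10^4–3×10^4 per well in the upper chamber of 8.0 µm pore Transwell inserts and treated with graded compound for 12 h. Non-invading cells removed with cotton. Invaded cells fixed in 4% paraformaldehyde, stained with crystal violet, photographed and counted. Triplicate.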

The nature of data set [10]: Cmax in Sprague-Dawley rat at 10 mg/kg, po measured up to 24 hrs by LC-MS/MS analysis. Also on record: route oral, dose 10 mg/kg, time <=24. Conditions: in vivo. The format is ADME, organism-based. In short, it runs like this:
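Male SD rats given a single oral dose of 10 mg/kg in DMSO/0.5% HPMC (5/95, v/v). Blood was drawn at 0.25, 0.5, 1, 2, 4, 8 and 24 h, and plasma was analysed by LC-MS/MS on a BEH phenyl column with a formic acid water/acetonitrile mobile phase.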

Data set [11] is described as follows: Toxicity in mouse xenografted with human MDA-MB-231-4175 cells assessed as morphological change in liver at 5 to 15 mg/kg, […] once daily for 20 days by HE staining based assay. Conditions: in vivo, iv, dose 5-15 mg/kg, time 20 day. Format: organism-based. In short, it runs like this: (§3)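 Female NOD-SCID mice aged 4–5 weeks, given 2×10^6–3×10^6 MDA-MB-231-4175 cells subcutaneously in the flank. At about 100 mm³ tumour volume, randomised n=6/group: vehicle (PBS with 15% Cremophor EL), 5 or 15 mg/kg intraperitoneally daily. Killed at day 20; heart, liver, spleen, lung and kidney collected for morphological examination.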

The nature of data set [12]: Toxicity in mouse xenografted with human MDA-MB-231-4175 cells assessed as morphological change in spleen at 5 to 15 mg/kg, […] once daily for 20 days by HE staining based assay. Format: organism-based. Conditions: in vivo, iv, 480 h, dose 5-15 mg/kg, time 20 day. The procedure, abridged: as §3

T1 sequence (P40763 whole entry): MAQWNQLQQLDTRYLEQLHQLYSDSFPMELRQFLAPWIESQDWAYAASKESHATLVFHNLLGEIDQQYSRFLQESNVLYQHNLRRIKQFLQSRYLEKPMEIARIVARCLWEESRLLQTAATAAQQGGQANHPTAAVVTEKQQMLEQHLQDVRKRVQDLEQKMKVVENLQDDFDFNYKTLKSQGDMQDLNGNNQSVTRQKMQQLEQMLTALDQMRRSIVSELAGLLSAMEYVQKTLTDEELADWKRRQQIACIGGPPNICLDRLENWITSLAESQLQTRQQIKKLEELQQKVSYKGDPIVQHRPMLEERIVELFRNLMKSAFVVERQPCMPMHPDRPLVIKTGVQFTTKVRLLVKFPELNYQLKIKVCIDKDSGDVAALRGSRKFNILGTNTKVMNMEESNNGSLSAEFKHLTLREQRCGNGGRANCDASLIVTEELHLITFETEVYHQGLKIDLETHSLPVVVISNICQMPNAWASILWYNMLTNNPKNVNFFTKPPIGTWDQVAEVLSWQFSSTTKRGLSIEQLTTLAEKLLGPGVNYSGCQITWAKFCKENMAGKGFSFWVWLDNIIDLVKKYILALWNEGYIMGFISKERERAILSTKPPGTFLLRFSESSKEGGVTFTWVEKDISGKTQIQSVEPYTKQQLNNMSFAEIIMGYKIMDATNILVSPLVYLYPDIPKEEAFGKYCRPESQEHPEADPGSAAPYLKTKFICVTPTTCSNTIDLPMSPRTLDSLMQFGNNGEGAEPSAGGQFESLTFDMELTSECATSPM

For `O=C(Cc1c(-c2ccccc2)nc2ccccn12)Nc1ccc2c(c1)S(=O)(=O)C=C2`, the IC50 (usually the concentration at which inhibition is half-maximal) with A549 came to 1100 nM; in the data set with MDA-MB-468 [5], 2500 nM. Further, in data set [1], the affinity, expressed as Kd, was 432 nM. Further, the inhibition entry in data set [2] was “inactive”. Moreover, the inhibition result (in data set [3]; in data set [4]; in the data set with MDA-MB-468 [6]; with MDA231-LM2-4175) was “Active” in each case. For the same compound, the Activity is 4% in data set [7], 32.3% with MDA-MB-468 [9], “Non-Toxic” in data set [11] and “Non-Toxic” in [12]. Besides, in [8], the viability at 3 µM stood at 83.4%. Also, in the data set on MDA-MB-231, the result was Active. For the same compound, the inhibition entry with HCC70 is “Dose-Dependent Effect”. Also, the Cmax (usually the peak of the concentration-time curve) in data set [10] came to 23.8 ng/mL.
